Results: ChEMBL document CHEMBL1146335, “Synthesis and biological activation of an ethylene glycol-linked amino acid conjugate of cyclic cidofovir” (Bioorg Med Chem Lett, 2007)
Blank lines part the entries; values can stand above or below the molecule they belong to.

Columns and labels:
[1] = Half life in Sprague-Dawley rat intestinal lumen in 37degC at 500 uM; assay type: ADME
Summary of the method: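 Compound incubated at 37°C in intestinal perfusate from Sprague Dawley rats. Perfusate made by passing buffered solution (pH 6.5) through an isolated intestinal segment. Sampled between 0 and 3 h, analysed by HPLC, half-life estimated.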

Rattus norvegicus = experiment: Bioavailability in rat at 3 mg, iv; assay type: ADME, organism-based; settings: in vivo, in the assay text read “0.1 mg” for “3 mg”
Summary of the method: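 Rat; drug injected directly into the gastrointestinal tract at 3 mg, with a 0.1 mg intravenous reference. Prodrug AUC summed the released cyclic parent and the intact prodrug. Bioavailability = dose-normalized GI AUC ÷ IV AUC, corrected for the IV vs oral dose difference.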

[2] = Stability in phosphate buffer in pH 4 at 37 degC at 500 uM; assay type: physicochemical; settings: pH 4, 500 µM
Summary of the method: (§1)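 Compound (500 μM) incubated at 37°C in 50 mM phosphate buffer brought to the stated pH with HCl. Monitored over 3 hours; half-life in hours.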

[3] = AUC (0 to infinity) in rat at 0.1 mg, iv; assay type: ADME, organism-based; set-up: dose 0.1 mg, route intravenous, time infinity; settings: plasma
Summary of the method: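 Rat; reference compound dosed intravenously at 0.1 mg. Plasma AUC from zero to infinity, dose normalized.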

Intestine = experiment: (§2) Half life in rat intestine in 37degC at 500 uM; assay type: ADME, tissue-based; settings: 500 µM
Summary of the method: (§3)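 Compound exposed at 37°C to homogenates of Caco-2 or HFF cells, or of rat liver or intestine. Samples taken at intervals from 0 to 3 h and analysed by HPLC. Half-life estimated as for the buffer stability study.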

Caco-2 = experiment: (§4) Half life in Caco-2 cells in 37degC at 500 uM; assay type: ADME, cell-based, Colon; settings: human, caco-2, 500 µM; summary of the method: as §3
HFF = experiment: (§5) Half life in HFF cells in 37degC at 500 uM; assay type: ADME, cell-based; settings: human, hff, 500 µM; summary of the method: as §3
[4] = Stability in phosphate buffer in pH 7 at 37 degC at 500 uM; assay type: physicochemical; summary of the method: as §1
[5] = Stability in phosphate buffer in pH 3 at 37 degC at 500 uM; assay type: physicochemical; settings: pH 3, 500 µM; summary of the method: as §1
[6] = Stability in phosphate buffer in pH 6 at 37 degC at 500 uM; assay type: physicochemical; summary of the method: as §1
Liver = experiment: (§6) Half life in rat liver in 37degC at 500 uM; assay type: ADME, tissue-based; settings: 500 µM; summary of the method: as §3
[7] = Stability in phosphate buffer in pH 5 at 37 degC at 500 uM; assay type: physicochemical; settings: pH 5, 500 µM; summary of the method: as §1
[8] = Stability in phosphate buffer in pH 6.5 at 37 degC at 500 uM; assay type: physicochemical; summary of the method: as §1
Human betaherpesvirus 5 = experiment: Antiviral activity against HCMV Towne in HFF cells by plaque reduction assay; assay type: functional, organism-based; settings: Human betaherpesvirus 5, Towne
Summary of the method: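 HFF cells in 24-well dishes infected with ~100 p.f.u./cm2 HCMV Towne (plaque-purified isolate Po). After adsorption, compounds (DMSO stocks diluted in growth medium) added at 4–8 concentrations in duplicate.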

[9] = as §2; assay type: ADME, tissue-based; settings: rat intestine; summary of the method: as §3
[10] = as §4; assay type: ADME, cell-based, Colon; settings: human, Caco-2 cells; summary of the method: as §3
[11] = as §5; assay type: ADME, cell-based; settings: human, HFF cells; summary of the method: as §3
KB = experiment: Cytotoxicity against human KB cells at 100 uM; assay type: functional, cell-based
Summary of the method: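 KB cells grown logarithmically for two days with compound, in triplicate. Growth read by spectrophotometric quantitation of crystal violet eluted from stained cells.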

[12] = as §6; assay type: ADME, tissue-based; settings: rat liver; summary of the method: as §3

Stability ([1]; in vivo, 500 µM): Stable | F (Rattus norvegicus): 100% | Stability [2]: Stable | AUC(0-inf) [3]: 472 ng·h/mL | Stability (Intestine): Stable | Stability (Caco-2): Stable | Stability (HFF): Stable | Stability ([4]; buffer, pH 7, 500 µM): Stable | Stability [5]: Stable | Stability ([6]; buffer, pH 6, 500 µM): Stable | Stability (Liver): Stable | Stability [7]: Stable
SMILES: Nc1ccn(C[C@H]2COP(=O)(O)CO2)c(=O)n1 [CYCLIC CIDOFOVIR]

Stability [2]: Stable | half-life at 500 µM [8]: 3.7 h | Stability [5]: Stable | Stability [7]: Stable
SMILES: Nc1ccn(C[C@H]2COP(=O)(OCCOC(=O)C(N)Cc3ccccc3)CO2)c(=O)n1 (some centres undefined)

IC50 (Human betaherpesvirus 5): 3000 nM
SMILES: Nc1nc2c(ncn2COC(CO)CO)c(=O)[nH]1 [GANCICLOVIR]

half-life at 500 µM ([1]; Sprague-Dawley, rat intestinal lumen): 2.36 h | Stability [2]: Stable | half-life at 500 µM [9]: 0.208 h | half-life at 500 µM [10]: 0.337 h | half-life at 500 µM [11]: 1.17 h | half-life at 500 µM ([4]; phosphate buffer, pH 7): 3.5 h | Stability [5]: Stable | half-life at 500 µM ([6]; phosphate buffer, pH 6): 16 h | half-life at 500 µM [12]: 3.7 min | Stability [7]: Stable | IC50 (Human betaherpesvirus 5): 680 nM
SMILES: CC(C)C(N)C(=O)OCCOP1(=O)CO[C@@H](Cn2ccc(N)nc2=O)CO1 (some centres undefined)
Activity (KB): Not toxic
